{"source": "ChEMBL document CHEMBL5625169", "about": "“Development of novel PEX5-PEX14 protein-protein interaction (PPI) inhibitors based on an oxopiperazine template” (Eur J Med Chem, 2023)", "key": {"[1]": {"biological_target": "CREB-binding protein/Histone acetyltransferase p300 (Homo sapiens, UniProt Q09472+Q92793)", "experiment": "Binding affinity to p300-CBP (unknown origin) protein protein interaction assessed as dissociation constant by tryptophan fluorescence assay"}, "Trypanosoma brucei": {"system": "Trypanosoma brucei", "experiment": "Antitrypanosomal activity against blood stream form of Trypanosoma brucei Lister 427 MITat 1.2 assessed as parasite growth inhibition incubated for 66 hrs by resazurin dye based assay", "type": "functional, organism-based", "details": "Lister 427 MITat 1.2, 66 h", "outline": "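Bloodstream-form Lister 427 (MITat 1.2) parasites maintained in HMI-11 with 10% FBS at 37 °C, 5% CO2. Twofold serial dilutions, 10 per row, in quadruplicate. Final 2×10^3 parasites/mL, 66 h, then resazurin added and incubated to 72 h. Fluorescence read at ex 530/em 585 nm, background subtracted, untreated wells taken as 100% survival. EC50 from sigmoidal dose-response fit.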"}, "[2]": {"experiment": "Inhibition of Trypanosoma brucei biotinylated PEX5 /N-terminal His-tagged PEX14 (19 to 84 residues) protein-protein interaction expressed in Escherichia coli BL21 assessed as inhibition constant by AlphaScreen assay", "outline": "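TbPEX14 N-terminal domain (aa 19–84) expressed from pETM-11 in E. coli BL21, Ni-NTA then gel filtration in PBS. AlphaScreen competition with serial inhibitor dilution, other components held constant, quadruplicate. Ki = EC50/(1+[LT]/KdL*T), apparent Kd measured for each condition.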"}, "HepG2": {"system": "HepG2", "experiment": "Cytotoxicity against human HepG2 cells assessed as reduction in cell viability incubated for 66 hrs by resazurin staining based analysis", "type": "functional", "details": "HepG2, 66 h", "outline": "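HepG2 cells seeded at 5000 per well and grown overnight at 37 °C, 5% CO2. Compounds tested in triplicate at 100 to 3.125 µM (twofold dilutions); hygromycin B as cytotoxic control. After 66 h, resazurin added and plates incubated a further 6 h. Fluorescence background-subtracted and normalised to untreated cells; EC50 from sigmoidal dose-response fit.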"}, "[3]": {"experiment": "Selectivity index, ratio of EC50 for cytotoxicity against human HepG2 cells assessed as reduction in cell viability to EC50 for antitrypanosomal activity against blood stream form of Trypanosoma brucei Lister 427 MITat 1.2 assessed as parasite growth inhibition", "type": "toxicity, cell-based", "details": "read-out: Ratio EC50", "outline": "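Ratio of HepG2 EC50 (µM) to T. b. brucei EC50. Parasites: bloodstream form, 2×10^3/mL, 66 h plus resazurin to 72 h, quadruplicate.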"}, "[4]": {"biological_target": "Tumour suppressor p53/oncoprotein Mdm2 (Homo sapiens, UniProt P04637+Q00987)", "sequence (P04637 whole entry)": "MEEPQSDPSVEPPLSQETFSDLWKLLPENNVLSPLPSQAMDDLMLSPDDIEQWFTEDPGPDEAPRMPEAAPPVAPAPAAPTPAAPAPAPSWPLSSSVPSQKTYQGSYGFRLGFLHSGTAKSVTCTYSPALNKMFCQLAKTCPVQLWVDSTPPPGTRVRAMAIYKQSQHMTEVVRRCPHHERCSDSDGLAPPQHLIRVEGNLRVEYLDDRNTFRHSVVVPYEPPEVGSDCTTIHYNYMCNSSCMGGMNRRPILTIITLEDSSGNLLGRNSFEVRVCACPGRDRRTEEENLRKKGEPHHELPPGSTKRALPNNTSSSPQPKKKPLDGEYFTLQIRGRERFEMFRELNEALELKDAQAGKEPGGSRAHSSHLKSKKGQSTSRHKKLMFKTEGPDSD", "sequence (Q00987 whole entry)": "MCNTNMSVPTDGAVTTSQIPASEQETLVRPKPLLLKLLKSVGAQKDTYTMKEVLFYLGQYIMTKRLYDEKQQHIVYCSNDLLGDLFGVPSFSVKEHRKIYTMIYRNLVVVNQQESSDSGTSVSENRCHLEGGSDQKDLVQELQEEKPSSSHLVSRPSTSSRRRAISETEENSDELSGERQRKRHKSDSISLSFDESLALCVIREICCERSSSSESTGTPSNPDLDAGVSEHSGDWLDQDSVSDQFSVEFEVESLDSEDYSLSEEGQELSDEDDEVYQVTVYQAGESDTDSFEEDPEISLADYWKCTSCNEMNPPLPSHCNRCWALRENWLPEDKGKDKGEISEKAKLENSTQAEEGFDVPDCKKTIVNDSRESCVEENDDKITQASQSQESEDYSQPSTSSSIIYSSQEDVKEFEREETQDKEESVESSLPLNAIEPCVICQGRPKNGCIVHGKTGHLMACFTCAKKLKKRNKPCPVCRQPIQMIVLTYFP", "experiment": "Binding affinity to MDM2-p53 (unknown origin) protein protein interaction assessed as dissociation constant by fluorescence polarization assay"}}, "data": [{"smiles": "CC(C)C[C@@H]1NCCN([C@@H](CC(C)C)C(=O)N2CCN([C@@H](CCC(N)=O)C(N)=O)C(=O)[C@@H]2C)C1=O", "values": [{"measurement": "Kd", "setting": "[1]", "result": 0.53, "unit": "µM"}]}, {"smiles": "COC(=O)[C@H](Cc1c[nH]c2ccccc12)N1CC(=O)N[C@H](C(=O)NCc2cccc3ccccc23)C1", "values": [{"measurement": "EC50", "setting": "Trypanosoma brucei", "result": 10, "unit": "µM"}, {"measurement": "Ki", "setting": "[2]", "result": 77, "unit": "µM"}, {"measurement": "EC50", "setting": "HepG2", "result": 33, "unit": "µM"}, {"measurement": "selectivity ratio", "setting": "[3]", "result": 3.2}]}, {"smiles": "COC(=O)[C@H](Cc1ccccc1)N1CC(=O)N[C@@H](Cc2c[nH]c3ccccc23)C1=O", "values": [{"measurement": "EC50", "setting": "Trypanosoma brucei", "result": 29, "unit": "µM"}, {"measurement": "Ki", "setting": "[2]", "result": "> 1000", "unit": "µM"}, {"measurement": "EC50", "setting": "HepG2", "result": 24, "unit": "µM"}, {"measurement": "selectivity ratio", "setting": "[3]", "result": "< 1"}]}, {"smiles": "COC(=O)[C@H](Cc1ccccc1)N1CCN[C@@H](Cc2c[nH]c3ccccc23)C1=O", "values": [{"measurement": "EC50", "setting": "Trypanosoma brucei", "result": 43, "unit": "µM"}, {"measurement": "Ki", "setting": "[2]", "result": 265, "unit": "µM"}, {"measurement": "EC50", "setting": "HepG2", "result": "> 100", "unit": "µM"}, {"measurement": "selectivity ratio", "setting": "[3]", "result": "> 2.3"}]}, {"smiles": "COC(=O)[C@H](Cc1c[nH]c2ccccc12)N1CC(=O)N[C@@H](Cc2c[nH]c3ccccc23)C1", "values": [{"measurement": "EC50", "setting": "Trypanosoma brucei", "result": 5, "unit": "µM"}, {"measurement": "Ki", "setting": "[2]", "result": 27, "unit": "µM"}, {"measurement": "EC50", "setting": "HepG2", "result": 17, "unit": "µM"}, {"measurement": "selectivity ratio", "setting": "[3]", "result": 3.6}]}, {"smiles": "COC(=O)[C@H](Cc1c[nH]c2ccccc12)N1CCN[C@@H](Cc2c[nH]c3ccccc23)C1=O", "values": [{"measurement": "EC50", "setting": "Trypanosoma brucei", "result": 30, "unit": "µM"}, {"measurement": "Ki", "setting": "[2]", "result": 133, "unit": "µM"}, {"measurement": "EC50", "setting": "HepG2", "result": "> 100", "unit": "µM"}, {"measurement": "selectivity ratio", "setting": "[3]", "result": "> 3.4"}]}, {"smiles": "O=C1CN(CCc2c[nH]c3ccccc23)C[C@H](Cc2c[nH]c3ccccc23)N1", "values": [{"measurement": "EC50", "setting": "Trypanosoma brucei", "result": 7, "unit": "µM"}, {"measurement": "Ki", "setting": "[2]", "result": 41, "unit": "µM"}, {"measurement": "EC50", "setting": "HepG2", "result": 12, "unit": "µM"}, {"measurement": "selectivity ratio", "setting": "[3]", "result": 1.7}]}, {"smiles": "COC(=O)[C@H](Cc1c[nH]c2ccccc12)N1CC(=O)N[C@H](C(=O)NCc2ccccc2)C1", "values": [{"measurement": "EC50", "setting": "Trypanosoma brucei", "result": "> 100", "unit": "µM"}, {"measurement": "Ki", "setting": "[2]", "result": 494, "unit": "µM"}, {"measurement": "EC50", "setting": "HepG2", "result": "> 100", "unit": "µM"}]}, {"smiles": "COC(=O)[C@H](Cc1c[nH]c2ccccc12)N1C[C@H](Cc2c[nH]c3ccccc23)NC(=O)C1=O", "values": [{"measurement": "EC50", "setting": "Trypanosoma brucei", "result": 29, "unit": "µM"}, {"measurement": "Ki", "setting": "[2]", "result": 75, "unit": "µM"}, {"measurement": "EC50", "setting": "HepG2", "result": "> 100", "unit": "µM"}, {"measurement": "selectivity ratio", "setting": "[3]", "result": "> 3.4"}]}, {"smiles": "NC(=O)[C@H](Cc1c[nH]c2ccccc12)N1CCN[C@@H](Cc2c[nH]c3ccccc23)C1=O", "values": [{"measurement": "EC50", "setting": "Trypanosoma brucei", "result": "> 100", "unit": "µM"}, {"measurement": "Ki", "setting": "[2]", "result": 288, "unit": "µM"}, {"measurement": "EC50", "setting": "HepG2", "result": "> 100", "unit": "µM"}]}, {"smiles": "O=C1CN(C(=O)Cc2c[nH]c3ccccc23)C[C@H](Cc2c[nH]c3ccccc23)N1", "values": [{"measurement": "EC50", "setting": "Trypanosoma brucei", "result": "> 100", "unit": "µM"}, {"measurement": "Ki", "setting": "[2]", "result": 195, "unit": "µM"}, {"measurement": "EC50", "setting": "HepG2", "result": "> 100", "unit": "µM"}]}, {"smiles": "COC(=O)[C@H](Cc1ccccc1)N1CC(=O)N[C@@H](Cc2c[nH]c3ccccc23)C1", "values": [{"measurement": "EC50", "setting": "Trypanosoma brucei", "result": 13, "unit": "µM"}, {"measurement": "Ki", "setting": "[2]", "result": 73, "unit": "µM"}, {"measurement": "EC50", "setting": "HepG2", "result": 56, "unit": "µM"}, {"measurement": "selectivity ratio", "setting": "[3]", "result": 4.3}]}, {"smiles": "O=C1CN([C@H](CO)Cc2c[nH]c3ccccc23)C[C@H](Cc2c[nH]c3ccccc23)N1", "values": [{"measurement": "EC50", "setting": "Trypanosoma brucei", "result": 14, "unit": "µM"}, {"measurement": "Ki", "setting": "[2]", "result": 48, "unit": "µM"}, {"measurement": "EC50", "setting": "HepG2", "result": 24, "unit": "µM"}, {"measurement": "selectivity ratio", "setting": "[3]", "result": 1.7}]}, {"smiles": "COC(=O)[C@H](Cc1c[nH]c2ccccc12)N1CCN(C(C)=O)[C@@H](Cc2c[nH]c3ccccc23)C1=O", "values": [{"measurement": "EC50", "setting": "Trypanosoma brucei", "result": "> 100", "unit": "µM"}, {"measurement": "Ki", "setting": "[2]", "result": 542, "unit": "µM"}, {"measurement": "EC50", "setting": "HepG2", "result": "> 100", "unit": "µM"}]}, {"smiles": "CC(=O)OC[C@H](Cc1c[nH]c2ccccc12)N1CC(=O)N[C@@H](Cc2c[nH]c3ccccc23)C1", "values": [{"measurement": "EC50", "setting": "Trypanosoma brucei", "result": 13, "unit": "µM"}, {"measurement": "Ki", "setting": "[2]", "result": 58, "unit": "µM"}, {"measurement": "EC50", "setting": "HepG2", "result": 29, "unit": "µM"}, {"measurement": "selectivity ratio", "setting": "[3]", "result": 1.8}]}, {"smiles": "COC(=O)[C@H](Cc1c[nH]c2ccccc12)N1CCCN[C@@H](Cc2c[nH]c3ccccc23)C1=O", "values": [{"measurement": "EC50", "setting": "Trypanosoma brucei", "result": 5, "unit": "µM"}, {"measurement": "Ki", "setting": "[2]", "result": 53, "unit": "µM"}, {"measurement": "EC50", "setting": "HepG2", "result": 21, "unit": "µM"}, {"measurement": "selectivity ratio", "setting": "[3]", "result": 4.2}]}, {"smiles": "CC(C)C[C@@H](C(N)=O)N1CCN(C(=O)[C@H](Cc2c[nH]c3ccccc23)N2CCN[C@@H](Cc3ccccc3)C2=O)[C@@H](Cc2ccccc2)C1=O", "values": [{"measurement": "Kd", "setting": "[4]", "result": 2.9, "unit": "µM"}]}, {"smiles": "NC(=O)[C@H](Cc1ccccc1)N1CC(=O)N[C@@H](Cc2c[nH]c3ccccc23)C1=O", "values": [{"measurement": "EC50", "setting": "Trypanosoma brucei", "result": "> 100", "unit": "µM"}, {"measurement": "Ki", "setting": "[2]", "result": "> 1000", "unit": "µM"}, {"measurement": "EC50", "setting": "HepG2", "result": "> 100", "unit": "µM"}]}]}
